Entries after “also recorded” stand apart in the source; their conditions may differ. Where two headings read alike, the source gives them in different places.

The values below come from article PMC8969127 (Molecular Pharmacology, 2022).

The target of assay [1] is T1, CatSper (Homo sapiens, UniProt Q7RTX7+Q86XQ3+Q8NEC5+Q96P56). Nature of the assay: Human sperm calcium influx assay, activation. The format is cell-based. The following applies: for Emax: read-out: Emax, %, Steroid Alone; for effect on [Ca2+]i as activator: concentrations up to 10 µM. In short, it runs like this: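 Semen from healthy donors was liquefied at 37 °C, washed twice in low pH/low K+ buffer (pH 6.7, 0.2 mM CaCl2), then loaded with 10 µM Fluo-4-AM plus 1 mM probenecid, 30 min, room temperature, dark. On FLIPR, buffer was added first, then openers 2 min later. Fluorescence was read for 7 min at 2-s intervals. EC50 came from 8-point, 3-fold dilutions in duplicate, peak height, four-parameter fit. Emax is relative to 3 µM progesterone. Activators were retested with 30 µM mibefradil.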

Assay [2] has as its target T1, CatSper. The following applies: read-out: EC50, patch-clamp electrophysiology; ref Lishko et al., 2011; cited from earlier work. In general terms: The patch-clamp technique gives a direct electrical read-out from membranes.
The target of assay [3] is T1, CatSper. The following applies: read-out: EC50, rapid-mixing calcium fluorimetry; ref Strunker et al., 2011; cited from earlier work.
The target in assay [4] is T1, CatSper. It counts as cell-based. The following applies: for IC50: human sperm.
For assay [5], the target named is T1, CatSper. Nature of the assay: Activator concentration-response curves in the presence of increasing inhibitor. It counts as cell-based. The method in brief: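 Washed human donor sperm in low pH/low K+ buffer (pH 6.7) were loaded with 10 µM Fluo-4-AM plus 1 mM probenecid, 30 min, room temperature, dark. FLIPR read: ex 470–495/em 515–575 nm. Activator concentration-response curves were run with increasing concentrations of competitive antagonist, added 2 min before the activator. Activator EC50 values were taken from maximal peak height (four-parameter fit). pKB came from Schild regression.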

The next assay deals with human sperm. Kind of assay: Computer-assisted sperm analysis. It counts as cell-based. The following applies: for effect on total and progressive sperm motility: up to 30 µM. In short, it runs like this: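 Donor semen was liquefied ≥40 min at 37 °C, then swim-up in HAM's F10 for 1 h at 37 °C, 5% CO2. Cells were adjusted to 10x10^6/mL and capacitated in HAM's F10 with 5% BSA and 15 mM NaHCO3 at 37 °C, 5% CO2, with test compound or DMSO. HAM was induced with 100 nM progesterone or 100 nM PGE1. CASA at 37 °C used ≥10 fields, ≥200 cells. Motility classes came from VAP/VSL/VCL-derived LIN and STR, normalized to vehicle controls, ≥3 experiments.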

[6] abbreviates: pEC50, calcium influx, Steroid Alone, human sperm, mean ±SD.
[7] abbreviates: KB, Leff-Dougall analysis, averaged across the activators, PROG, PGE1 and l-sirenin.
Setting [8] is: Leff-Dougall pKB, opener PGE1, from IC50, mean ± SD.
Setting [9] is: Leff-Dougall pKB, opener PROG, from IC50, mean ± SD.
Where [10] appears, read: Leff-Dougall pKB, opener l-Sirenin, from IC50, mean ± SD.
Setting [11] is: pIC50, inhibition of PGE1-induced calcium influx, opener 10 nM PGE1 (EC80), mean ±SD.
Where [12] appears, read: pIC50, inhibition of l-sirenin-induced calcium influx, opener 3 µM l-sirenin (EC80), mean ±SD.
[13] abbreviates: Schild pKB, opener PGE1, mean ± standard error.
Where [14] appears, read: Schild pKB, opener PROG, mean ± standard error.
Setting [15] is: Schild pKB, opener l-Sirenin, mean ± standard error.
[16] abbreviates: average pKB, Schild analysis, averaged across the activators, PROG, PGE1 and l-sirenin, mean ±SD.

What is called EC50 is the concentration at which the effect is half-maximal. A word on the Emax: it is the greatest response seen or fitted, relative to the assay's reference. As for `CC(=O)[C@H]1CC[C@H]2[C@@H]3CCC4=CC(=O)CC[C@]4(C)[C@H]3CC[C@]12C` [compound 1, progesterone], the EC50 on CatSper [1] (EC50, increase of [Ca2+]i in human sperm) is 0.0037 µM; at CatSper [1] (setting [6]), 0.00372 µM; on CatSper [2], 0.0077 µM; on CatSper [3], 0.042 µM. On CatSper [1], the Emax is 111%. Also, on CatSper [1] (then decayed slowly for up to 300 seconds), the “time at which the calcium signal peaked” value was about 100 s.

Usually IC50 stands for the concentration that gives 50% inhibition. `CC(=O)O[C@]1(C(C)=O)CC[C@H]2[C@@H]3C[C@H](C)C4=CC(=O)CC[C@]4(C)[C@H]3CC[C@@]21C` [compound 4, medroxyprogesterone acetate]: the “effect on [Ca2+]i as activator” value on CatSper [1] (listed as MPA) is “little effect on [Ca^2+]i; also recorded: negligible activity”. Also, the concentration giving a half-maximal response (EC50) on CatSper [1] (setting [6]) is over 10 µM. The Emax at CatSper [1] amounted to 17%. In addition, the Kb on CatSper [4] (setting [7]) was 1.6 µM; on CatSper [4] (setting [8]), 1 µM; on CatSper [4] (setting [9]) it was 0.692 µM; on CatSper [4] (setting [10]) it was 6.31 µM; on CatSper [4] (mean pKB, Leff-Dougall analysis, averaged across the activators, PROG, PGE1 and l-sirenin, mean ±SD) it was 1.66 µM; on CatSper [5] (setting [13]), 4.17 µM. Further, the results for the Kb on CatSper [5] (setting [14]), on CatSper [5] (setting [15]) and on CatSper [5] (setting [16]) were 0.646 µM, 6.03 µM and 2.51 µM, respectively. The IC50 is 9.77 µM at CatSper [4] (setting [11]) and 6.17 µM at CatSper [4] (setting [12]). Moreover, the “effect on total and progressive sperm motility” value in the assay with human sperm (CASA, human sperm) is “reduced total and progressive motility at 30 µM but not at lower concentrations”.

For `C#C[C@]1(O)CC[C@H]2[C@@H]3CCC4=CC(=O)CC[C@@H]4[C@H]3CC[C@@]21CC` [compound 5, levonorgestrel], at CatSper [1], the EC50 is over 10 µM. The “effect on [Ca2+]i as activator” value on CatSper [1] is given as “negligible activity”. Further, the Emax on CatSper [1] is 15%. Moreover, the Kb at CatSper [4] (setting [7]) was 4.5 µM; at CatSper [4] (setting [8]), 3.16 µM; at CatSper [4] (setting [9]) it was 3.39 µM; on CatSper [4] (setting [10]) it was 8.51 µM; on CatSper [5] (setting [13]), 437 µM; at CatSper [5] (setting [14]), 0.158 µM. Moreover, the Kb was 56.2 µM on CatSper [5] (setting [15]) and 15.8 µM on CatSper [5] (setting [16]). Further, the values for the IC50 on CatSper [4] (setting [11]) and at CatSper [4] (setting [12]) were 30.2 µM and 81.3 µM, respectively. Also, in the assay on human sperm (CASA, human sperm), the “effect on total and progressive sperm motility” value is “no significant effect”.

Take `C[C@]12CCC(=O)C=C1CC[C@@H]1[C@@H]2[C@@H](O)C[C@]2(C=O)[C@@H](C(=O)CO)CC[C@@H]12` [compound 6, aldosterone]: the “effect on [Ca2+]i as activator” value at CatSper [1] was “did not increase [Ca^2+]i; also recorded: negligible activity”. Further, the Kb at CatSper [4] (setting [7]) was 5.1 µM; at CatSper [4] (setting [8]) it was 6.03 µM; at CatSper [4] (setting [9]), 3.47 µM; at CatSper [4] (setting [10]), 6.46 µM; on CatSper [5] (setting [13]), 724 µM; on CatSper [5] (setting [14]), 4.17 µM. The Kb on CatSper [5] (setting [15]) was 15.1 µM; on CatSper [5] (setting [16]), 36.3 µM. Further, the values for the IC50 at CatSper [4] (setting [11]) and at CatSper [4] (setting [12]) were 57.5 µM and 61.7 µM, respectively. Also, the “effect on total and progressive sperm motility” value in the assay on human sperm (CASA, human sperm) was “no significant effect”.

Consider `COCC(=O)O[C@]1(CCN(C)CCCc2nc3ccccc3[nH]2)CCc2cc(F)ccc2[C@@H]1C(C)C` [mibefradil], for which, on CatSper [1] (ML218 up to 100 µM, mibefradil at higher concentrations), the “calcium influx elicited by the blocker itself” value is “we did not observe a mibefradil-induced calcium influx”. Also, at CatSper [4] (blocker 30 µM), the “block of calcium influx for all modes of channel opening” value is recorded as “completely blocked influx”. The IC50 on CatSper [4] (setting [11]) is 8.32 µM; on CatSper [4] (setting [12]), 8.13 µM. For the same compound, the “concentration that completely ablated total and progressive motility” value in the assay on human sperm (CASA, human sperm) amounted to 30 µM. Besides, in the assay with human sperm (HAM induced with 100 nM PROG or 100 nM PGE1, 4 hours, capacitating conditions), the “concentration that completely ablated HAM” value is given as 10 µM.
